Laboratory results as given in ChEMBL document CHEMBL5316295, “Systematic Design of Adenosine Analogs as Inhibitors of a Clostridioides difficile-Specific DNA Adenine Methyltransferase Required for Normal Sporulation and Persistence” (J Med Chem, 2023).
The source made the active and inactive calls. The calls are words filed in the database; no cut-off is given here.

Experiments:
[1] = molecular target: T1, RNA N(6)-adenosine-methyltransferase METTL16 (Homo sapiens) (UniProt Q86W50); assay: Inhibition of human METTL16 using 5'-GGUUGGCGUAGGCUACAGAGAAGCCAACC-3' as substrate and SAM as cosubstrate at 10 uM incubated for 15 mins
T1 sequence (whole entry): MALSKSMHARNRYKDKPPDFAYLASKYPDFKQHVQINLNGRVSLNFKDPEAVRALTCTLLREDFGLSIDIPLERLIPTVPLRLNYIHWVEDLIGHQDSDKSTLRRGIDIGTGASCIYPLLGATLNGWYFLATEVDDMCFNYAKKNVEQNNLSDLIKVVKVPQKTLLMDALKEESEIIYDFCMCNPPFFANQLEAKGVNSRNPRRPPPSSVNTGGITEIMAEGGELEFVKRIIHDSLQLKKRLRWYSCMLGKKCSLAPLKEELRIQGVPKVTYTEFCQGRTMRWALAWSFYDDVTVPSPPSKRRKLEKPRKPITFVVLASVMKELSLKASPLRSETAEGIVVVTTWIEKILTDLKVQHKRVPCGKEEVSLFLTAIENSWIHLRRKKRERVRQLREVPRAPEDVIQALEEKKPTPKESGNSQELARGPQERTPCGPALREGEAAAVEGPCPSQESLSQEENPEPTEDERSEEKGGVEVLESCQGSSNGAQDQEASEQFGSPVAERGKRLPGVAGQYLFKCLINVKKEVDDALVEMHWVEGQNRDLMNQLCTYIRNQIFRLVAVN
Summary of the method: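 Under CamA buffer conditions (30 μM SAM) the assay ran 15 min with ssRNA hairpin substrate and 10 μM inhibitor. A separate condition used 0.4 μM enzyme, 5 μM RNA, 160 μM SAM in 20 mM Tris–HCl pH 8.0, 400 mM NaCl, 1 mM DTT, 0.25% DMSO for 30 min.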

[2] = molecular target: T2, Histone-lysine N-methyltransferase EHMT2 (Homo sapiens) (UniProt Q96KQ7); assay: Inhibition of human G9a (913 to 1193 residues) expressed in Escherichia coli BL21 (DE3)-gold cells using histone H3 (1 to 21 residues) as substrate and 3H-SAM as cosubstrate at 10 uM pretreated with compound for 20 mins in presence of histone H3 (1 to 21 residues) followed by cosubstrate addition and measured after 1 hr; details: time 80.0 min
T2 sequence (whole entry): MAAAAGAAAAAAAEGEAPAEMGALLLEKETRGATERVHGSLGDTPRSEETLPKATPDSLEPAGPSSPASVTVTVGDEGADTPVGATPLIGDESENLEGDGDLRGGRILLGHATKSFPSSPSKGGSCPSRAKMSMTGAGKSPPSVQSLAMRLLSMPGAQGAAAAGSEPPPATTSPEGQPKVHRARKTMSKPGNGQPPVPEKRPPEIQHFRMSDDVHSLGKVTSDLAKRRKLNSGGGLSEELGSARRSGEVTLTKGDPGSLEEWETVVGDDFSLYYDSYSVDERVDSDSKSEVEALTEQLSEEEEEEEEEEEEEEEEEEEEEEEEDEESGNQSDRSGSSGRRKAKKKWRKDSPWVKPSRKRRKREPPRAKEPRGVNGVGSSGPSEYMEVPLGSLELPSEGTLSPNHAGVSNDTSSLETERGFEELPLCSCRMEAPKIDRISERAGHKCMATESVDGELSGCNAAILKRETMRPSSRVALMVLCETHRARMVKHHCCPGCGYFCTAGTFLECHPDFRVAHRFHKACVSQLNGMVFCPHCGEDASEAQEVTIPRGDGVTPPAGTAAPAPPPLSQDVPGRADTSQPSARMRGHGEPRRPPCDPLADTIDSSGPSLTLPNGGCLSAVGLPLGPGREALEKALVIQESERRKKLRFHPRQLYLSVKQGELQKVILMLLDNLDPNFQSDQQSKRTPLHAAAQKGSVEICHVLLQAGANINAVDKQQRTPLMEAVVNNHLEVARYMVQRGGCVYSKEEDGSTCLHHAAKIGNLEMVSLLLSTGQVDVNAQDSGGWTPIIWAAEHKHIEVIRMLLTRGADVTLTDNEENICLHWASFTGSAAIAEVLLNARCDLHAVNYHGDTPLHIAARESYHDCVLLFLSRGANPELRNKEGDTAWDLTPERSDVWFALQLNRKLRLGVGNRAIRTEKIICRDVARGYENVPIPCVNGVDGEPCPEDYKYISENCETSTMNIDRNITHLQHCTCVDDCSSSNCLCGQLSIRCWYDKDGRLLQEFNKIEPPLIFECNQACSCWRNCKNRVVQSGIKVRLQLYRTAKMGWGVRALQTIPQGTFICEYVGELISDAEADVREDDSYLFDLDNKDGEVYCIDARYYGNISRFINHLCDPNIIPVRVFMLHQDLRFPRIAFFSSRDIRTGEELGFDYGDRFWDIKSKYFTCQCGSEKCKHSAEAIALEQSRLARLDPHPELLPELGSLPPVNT
Summary of the method: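 Enzymes (DOT1L 1 nM; EZH2, G9a, PRMT1 5 nM) mixed with substrate (0.05 mg/mL oligonucleosomes for DOT1L; 0.05 mg/mL core histone for EZH2; 5 μM H3 1–21 peptide for G9a; 5 μM H4 for PRMT1). Compound (10 μM) added for 20 min at room temperature, then 1 μM ³H-SAM for 1 h at 30 °C; filter-paper read-out. Triplicates, mean ± SD.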

## OC[C@H]1O[C@@H](n2cnc3c(NCCCc4ccc(O)cc4)ncnc32)[C@H](O)[C@@H]1O
[1]
  inhibition: inactive
[2]
  inhibition: inactive

## CC(C)(C)OC(=O)N1CCC(CCNc2ncnc3c2ncn3[C@@H]2O[C@H](CO)[C@@H](O)[C@H]2O)CC1
[1]
  inhibition: inactive
[2]
  inhibition: inactive

## CC(C)(C)OC(=O)N1CCC(CCCNc2ncnc3c2ncn3[C@@H]2O[C@H](CO)[C@@H](O)[C@H]2O)CC1
[1]
  inhibition: inactive
[2]
  inhibition: inactive
